According to ChEMBL document CHEMBL4699542, “Design and synthesis of novel methoxypyridine-derived gamma-secretase modulators” (Bioorg Med Chem, 2020):
Activity calls are given as the source filed them. The rule behind the calls is not given here.

Columns and labels:
[1] = Metabolic stability in rat liver microsomes assessed as parent compound remaining at 1 uM incubated for 30 mins; type: ADME, Microsome; conditions: 0.5 h
Summary of the method: (§1)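 Test compound at 1 μM incubated 30 min with human, rat or mouse liver microsomes (1 mg/mL); parent remaining expressed as %.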

[2] = Half life in CD-1 mouse at 5 mg/kg, po administered as single dose measured up to 24 hrs; type: ADME, organism-based; conditions: in vivo
Summary of the method: (§2)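 Male CD-1 mice, 6–8 weeks old, single dose by tail vein (1 mg/kg, 3% NMP/45% PEG300/12% ethanol/40% water) or oral gavage (5 mg/kg, 5% NMP/95% PEG300). Retro-orbital plasma sampled 0.083 (iv only) to 24 h, n=3/timepoint, and analysed by HPLC/MS/MS. Non-compartmental analysis. Half-life taken from the terminal phase using ≥3 non-zero points after Tmax.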

[3] = AUC infinity in CD-1 mouse at 5 mg/kg, po administered as single dose measured up to 24 hrs; type: ADME, organism-based; parameters: route oral, dose 5 mg/kg, time <=24; conditions: in vivo; summary of the method: as §2
[4] = Drug level in brain of transgenic J20 mouse overexpressing human APP at 25 mg/kg, po administered via gavage for 3 consecutive days and measured after 4 hrs post last dose on day 3 by HPLC-MS/MS analysis; type: ADME, organism-based; conditions: time 3 day, read-out: Ct
Summary of the method: (§3)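 Female J20 mice, 5–6 months old, given 25, 50 or 100 mg/kg orally (5% NMP/95% PEG300) daily for 3 days, n=5/dose. Plasma and brain taken 4 h after the final dose and analysed by LC-MS/MS. LLOQ was 1 ng/mL in plasma and 5 ng/g in brain.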

[5] = Drug level in brain of transgenic J20 mouse overexpressing human APP at 100 mg/kg, po administered via gavage for 3 consecutive days and measured after 4 hrs post last dose on day 3 by HPLC-MS/MS analysis; type: ADME, organism-based; conditions: time 3 day, read-out: Ct; summary of the method: as §3
[6] = Drug level in brain of transgenic J20 mouse overexpressing human APP at 50 mg/kg, po administered via gavage for 3 consecutive days and measured after 4 hrs post last dose on day 3 by HPLC-MS/MS analysis; type: ADME, organism-based; conditions: time 3 day, read-out: Ct; summary of the method: as §3
[7] = Ratio of drug concentration in CD-1 mouse brain to plasma at 0.4 mg/kg, iv measured after 1 hr; type: ADME, organism-based
Cytochrome P450 2C19 = Cytochrome P450 2C19 (Homo sapiens, UniProt P33261); experiment: Inhibition of recombinant CYP2C19 (unknown origin) by fluorescence-based assay; type: ADME
Cytochrome P450 2C19, sequence (P33261 whole entry, canonical isoform): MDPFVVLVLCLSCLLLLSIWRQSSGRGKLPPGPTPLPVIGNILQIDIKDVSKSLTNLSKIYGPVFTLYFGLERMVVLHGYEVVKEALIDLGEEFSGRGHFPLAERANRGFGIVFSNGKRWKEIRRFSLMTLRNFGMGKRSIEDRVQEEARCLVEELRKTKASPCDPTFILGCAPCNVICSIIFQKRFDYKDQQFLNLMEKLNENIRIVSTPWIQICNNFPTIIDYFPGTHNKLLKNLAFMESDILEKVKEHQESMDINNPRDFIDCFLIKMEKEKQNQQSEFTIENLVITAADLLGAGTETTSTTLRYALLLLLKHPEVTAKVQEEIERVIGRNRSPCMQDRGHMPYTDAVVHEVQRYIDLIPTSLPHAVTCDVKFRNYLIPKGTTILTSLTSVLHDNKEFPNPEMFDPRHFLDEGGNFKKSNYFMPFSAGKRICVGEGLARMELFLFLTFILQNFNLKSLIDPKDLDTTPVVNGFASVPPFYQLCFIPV
Summary of the method: (§4)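 Recombinant CYP isoforms (five tested) screened for inhibition in fluorescence-based assays; IC50 in μM.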

[8] = Metabolic stability in human liver microsomes assessed as parent compound remaining at 1 uM incubated for 30 mins; type: ADME, Microsome; conditions: microsomes, 0.5 h, 1 µM; summary of the method: as §1
Gamma-secretase [9] = experiment: Modulation of gamma secretase in human SH-SY5Y cells overexpressing wild type APP751 assessed as effect on amyloid beta38 level by meso scale discovery; type: cell-based
[10] = Tmax in CD-1 mouse at 1 mg/kg, iv administered as single dose measured up to 24 hrs; type: ADME, organism-based; conditions: in vivo
Summary of the method: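 Male CD-1 mice, 6–8 weeks old, single tail-vein dose in 3% NMP/45% PEG300/12% ethanol/40% sterile water. Retro-orbital plasma (K3EDTA) taken at 0.083, 0.25, 0.5, 1, 2, 4, 8 and 24 h, n=3/timepoint, analysed by HPLC/MS/MS. Non-compartmental analysis (Model 201, uniform weighting); Tmax read directly from the data.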

Gamma-secretase [11] = experiment: Modulation of gamma secretase in human SH-SY5Y cells overexpressing wild type APP751 assessed as inhibition of amyloid beta (35 to 42 residues) formation incubated for overnight by ELISA; type: cell-based
Summary of the method: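 SHSY5Y-APP751 cells plated at 75K/well and incubated overnight at 37 °C, then treated 24 h over 10 concentrations ([…]–10 μM, 1:3.16 steps, in duplicate). Medium Aβ42 measured by sandwich ELISA (Aβ35–42 capture, AP-conjugated Aβ1–12 detection, CDP-Star luminescence) against an Aβ42 standard curve.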

[12] = Drug level in plasma of transgenic J20 mouse overexpressing human APP at 100 mg/kg, po administered via gavage for 3 consecutive days and measured after 4 hrs post last dose on day 3 by HPLC-MS/MS analysis; type: ADME, organism-based; conditions: time 3 day; summary of the method: as §3
[13] = AUC infinity in CD-1 mouse at 1 mg/kg, iv administered as single dose measured up to 24 hrs; type: ADME, organism-based; parameters: route intravenous, dose 1 mg/kg, time <=24; conditions: in vivo; summary of the method: as §2
[14] = molecular target: Gamma-secretase (Homo sapiens) (UniProt Q96BI3+Q9NZ42+Q8WW43+P49768+Q92542+P49810); experiment: Modulation of gamma secretase in human SH-SY5Y cells overexpressing wild type APP751 assessed as effect on total amyloid beta level by meso scale discovery; type: cell-based
Summary of the method: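 SHSY5Y cells stably overexpressing wild-type human APP751 treated with the compound over a concentration range. Aβ38, Aβ40, Aβ42 and total Aβ in the medium measured by MSD triplex immunoassay (4G8 detection, 2 h at room temperature). Concentrations back-fitted from standard curves.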

[15] = In vivo modulation of gamma secretase in transgenic J20 mouse overexpressing human APP assessed as reduction in plasma amyloid beta42 level at 100 mg/kg, po administered via gavage for 3 consecutive days and measured after 4 hrs post last dose on day 3 by meso scale discovery relative to control; type: functional; parameters: scale not given: the % may be the effect or the level left; conditions: time 3 day
Summary of the method: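 Female J20 mice, 5–6 months old (n=5/dose), given vehicle (5% NMP/95% PEG300) or test article at 25, 50 or 100 mg/kg by oral gavage daily for 3 days. Sacrificed 4 h after final dose; plasma Aβ38/40/42 quantified by Meso Scale multiplex (SECTOR Imager 6000). Percent reduction versus vehicle; mean ± SEM, ANOVA.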

[16] = Drug level in plasma of transgenic J20 mouse overexpressing human APP at 25 mg/kg, po administered via gavage for 3 consecutive days and measured after 4 hrs post last dose on day 3 by HPLC-MS/MS analysis; type: ADME, organism-based; conditions: time 3 day; summary of the method: as §3
[17] = Cmax in CD-1 mouse at 5 mg/kg, po administered as single dose measured up to 24 hrs; type: ADME, organism-based; parameters: route oral, dose 5 mg/kg, time <=24; conditions: in vivo; summary of the method: as §2
Cytochrome P450 2D6 = Cytochrome P450 2D6 (Homo sapiens, UniProt P10635); experiment: Inhibition of recombinant CYP2D6 (unknown origin) by fluorescence-based assay; type: ADME; summary of the method: as §4
Cytochrome P450 2D6, sequence (P10635 whole entry): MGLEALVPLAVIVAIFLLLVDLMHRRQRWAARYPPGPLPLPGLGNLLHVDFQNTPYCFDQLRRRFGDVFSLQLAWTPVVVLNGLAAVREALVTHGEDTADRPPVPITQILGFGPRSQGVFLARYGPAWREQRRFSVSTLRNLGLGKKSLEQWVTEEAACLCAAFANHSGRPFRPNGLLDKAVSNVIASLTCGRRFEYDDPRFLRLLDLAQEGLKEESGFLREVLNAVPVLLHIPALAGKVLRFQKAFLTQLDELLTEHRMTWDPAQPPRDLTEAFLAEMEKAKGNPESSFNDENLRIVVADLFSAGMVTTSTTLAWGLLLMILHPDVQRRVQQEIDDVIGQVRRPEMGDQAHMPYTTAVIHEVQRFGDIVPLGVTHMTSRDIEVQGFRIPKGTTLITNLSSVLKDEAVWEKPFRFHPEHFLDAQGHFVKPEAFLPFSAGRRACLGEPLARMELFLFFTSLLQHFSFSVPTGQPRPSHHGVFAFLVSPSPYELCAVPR

[18] = Apparent permeability from apical to basolateral membrane in MDCK-MDR1 cells; type: ADME, cell-based, Canis lupus familiaris; conditions: dog
Summary of the method: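 Apical-to-basolateral apparent permeability (×10⁻⁶ cm/s) measured across MDR1-MDCK cell monolayers.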

[19] = Drug level in plasma of transgenic J20 mouse overexpressing human APP at 50 mg/kg, po administered via gavage for 3 consecutive days and measured after 4 hrs post last dose on day 3 by HPLC-MS/MS analysis; type: ADME, organism-based; conditions: time 3 day; summary of the method: as §3
[20] = In vivo modulation of gamma secretase in transgenic J20 mouse overexpressing human APP assessed as reduction in plasma amyloid beta42 level at 50 mg/kg, po administered via gavage for 3 consecutive days and measured after 4 hrs post last dose on day 3 by meso scale discovery relative to control; type: functional; parameters: scale not given: the % may be the effect or the level left; conditions: time 3 day
Summary of the method: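 Female J20 mice, 5–6 months old (n=5/dose), dosed orally at 25, 50 or 100 mg/kg or with vehicle (5% NMP/95% PEG300) for 3 consecutive days. Plasma was taken 4 h after the final dose. Aβ38/40/42 measured by Meso Scale multiplex immunoassay, with % reduction relative to vehicle. Mean ± SEM, ANOVA.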

Row | Structure (SMILES) | Stabilty [1] | t1/2 [2] | AUC [3] | concentration at 72 h [4] | concentration at 72 h [5] | concentration at 72 h [6] | BPR [7] | IC50 (Cytochrome P450 2C19) | Stabilty [8] | EC50 (Gamma-secretase [9]) | Tmax [10] | IC50 (Gamma-secretase [11]) | concentration at 72 h [12] | AUC [13] | Activity [14] | Activity [15] | concentration at 72 h [16] | Cmax [17] | IC50 (Cytochrome P450 2D6) | Papp [18] | also measured
1 | COc1nc(-c2csc(Nc3c4c(nn3CCF)CCCC4)n2)ccc1-n1cnc(C)c1 | 100% | 2.6 h | 669 ng·h/mL | 39 ng/g | 105 ng/g | 282 ng/g | 0.81 | 4.6 µM | 100% | 0.187 µM | 4.98 min | 0.047 µM | 183 ng/mL | 288 ng·h/mL | inactive | 55% | 72 ng/mL | 167 ng/mL | > 100 µM | 32.6 10^-6 cm/s | concentration at 72 h [19]: 639 ng/mL; Activity [20]: 48%
2 | CCn1nc2c(c1Nc1nc(-c3ccc(-n4cnc(C)c4)c(OC)n3)cs1)CCC2 | 67% | 5.3 h | 1257 ng·h/mL | 31 ng/g | 337 ng/g | 83 ng/g | 0.37 | > 100 µM | 51% | 0.202 µM | 4.98 min | 0.033 µM | 726 ng/mL | 383 ng·h/mL | inactive | 76% | 86 ng/mL | 377 ng/mL | > 100 µM | 29.6 10^-6 cm/s | concentration at 72 h [19]: 223 ng/mL; Activity [20]: 40%
